This is an account of results in ChEMBL document CHEMBL1145026, “Synthesis and antibacterial activity of 6-O-arylbutynyl ketolides with improved activity against some key erythromycin-resistant pathogens” (2003).

≈ marks a conversion by molar mass, not a printed value.

Holding throughout (format): functional
The subject of one assay is Haemophilus influenzae. Put plainly: In Vitro antibacterial activity against H. flu DILL (Amp-R strain). In outline: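 MIC by agar dilution following NCCLS recommendations. Test organism is H. influenzae DILL, an ampicillin-resistant strain carrying a β-lactamase-positive determinant.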
In assay [1] the test system is Staphylococcus aureus. Put plainly: In Vitro antibacterial activity against Staphylococcus aureus 1775 (ermA-c strain). In a few lines:
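Methicillin-resistant (MRSA) strain. Minimum inhibitory concentration read by agar dilution, following NCCLS recommendations.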

Assay [2] concerns Staphylococcus aureus. Put plainly: In Vitro antibacterial activity against Staphylococcus aureus A5177 (ermA-i strain). In a few lines: (§1)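 MIC by agar dilution following NCCLS recommendations, against S. aureus.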
Assay [3] has as its system Staphylococcus aureus. Nature of the assay: In Vitro antibacterial activity against Staphylococcus aureus ATCC 6538P (Ery-S […] strain). In a few lines: as §1
Assay [4] deals with Streptococcus pyogenes. Put plainly: In Vitro antibacterial ativity against Streptococcus pyogenes 930 (ermB strain). In a few lines:
(§2)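 Strains with MLSB resistance encoded by ermB. MICs obtained by agar dilution as recommended by NCCLS.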

Assay [5] concerns Streptococcus pneumoniae. Nature of the assay: In Vitro antibacterial activity against Streptococcus pneumoniae ATCC 6303 (Ery-S strain). In a few lines: (§3)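 Agar dilution method per NCCLS recommendations, with activity reported as minimum inhibitory concentration.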
Assay [6] deals with Streptococcus pyogenes. Nature of the assay: In Vitro antibacterial ativity against Streptococcus pyogenes EES61 (Ery-S strain). In a few lines: as §3
Assay [7] has as its system Streptococcus pneumoniae. Put plainly: In Vitro antibacterial activity against Streptococcus pneumoniae 5649 (mefE strain). In a few lines:
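Efflux-resistant strain carrying mefE. MIC determined by the agar dilution method recommended by NCCLS.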

Assay [8] has as its system Streptococcus pneumoniae. Put plainly: In Vitro antibacterial activity against Streptococcus pneumoniae 5979 (ermB strain). In a few lines:
as §2

Assay [9] has as its system Streptococcus pyogenes. Nature of the assay: In Vitro antibacterial ativity against Streptococcus pyogenes PIU2548 (mefA strain). In outline:
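Tested on a mefA-encoded efflux-resistant strain. The endpoint is the MIC by NCCLS-recommended agar dilution.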

On to `CC[C@H]1OC(=O)[C@H](C)C(=O)[C@H](C)[C@@H](O[C@@H]2O[C@H](C)C[C@H](N(C)C)[C@H]2O)[C@@](C)(OCC#CCc2cnc3ccccc3c2)C[C@@H](C)C(=O)[C@H](C)[C@H]2NC(=O)O[C@@]21C`, for which the MIC with Haemophilus influenzae is 2 µg/mL (≈ 2.57 µM); against Staphylococcus aureus [1], above 100 µg/mL; against Staphylococcus aureus [2], 0.1 µg/mL (≈ 0.129 µM); against Staphylococcus aureus [3] it was 0.1 µg/mL (≈ 0.129 µM); in the assay with Streptococcus pyogenes [4], 16 µg/mL (≈ 20.6 µM); against Streptococcus pneumoniae [5] it was below 0.004 µg/mL. Moreover, the MIC with Streptococcus pyogenes [6] was 0.015 µg/mL (≈ 0.0193 µM); against Streptococcus pneumoniae [7], 0.25 µg/mL (≈ 0.321 µM); in the assay on Streptococcus pneumoniae [8], 2 µg/mL (≈ 2.57 µM); in the assay with Streptococcus pyogenes [9], 0.25 µg/mL (≈ 0.321 µM).

Take `CC[C@H]1OC(=O)[C@H](C)C(=O)[C@H](C)[C@@H](O[C@@H]2O[C@H](C)C[C@H](N(C)C)[C@H]2O)[C@](C)(OC)C[C@@H](C)C(=O)[C@H](C)[C@H]2N(CCCCn3cnc(-c4cccnc4)c3)C(=O)O[C@]12C` [TELITHROMYCIN]: the MIC is 2 µg/mL (≈ 2.46 µM) in the assay with Haemophilus influenzae; above 100 µg/mL with Staphylococcus aureus [1]; 0.1 µg/mL (≈ 0.123 µM) in the assay with Staphylococcus aureus [2]; 0.1 µg/mL (≈ 0.123 µM) against Staphylococcus aureus [3]; 8 µg/mL (≈ 9.85 µM) against Streptococcus pyogenes [4]; 0.004 µg/mL (≈ 0.00493 µM) against Streptococcus pneumoniae [5]. The MIC worked out at 0.004 µg/mL (≈ 0.00493 µM) in the assay with Streptococcus pyogenes [6], 0.5 µg/mL (≈ 0.616 µM) in the assay with Streptococcus pneumoniae [7], 8 µg/mL (≈ 9.85 µM) against Streptococcus pneumoniae [8] and 2 µg/mL (≈ 2.46 µM) against Streptococcus pyogenes [9].

`CC[C@H]1OC(=O)[C@@](C)(F)C(=O)[C@H](C)[C@@H](O[C@@H]2O[C@H](C)C[C@H](N(C)C)[C@H]2O)[C@@](C)(OCC#CCc2ccc(-c3csnn3)cc2)C[C@@H](C)C(=O)[C@H](C)[C@H]2NC(=O)O[C@@]21C`: the MIC with Haemophilus influenzae was 4 µg/mL (≈ 4.83 µM); in the assay on Staphylococcus aureus [1], above 100 µg/mL; against Staphylococcus aureus [2], 0.05 µg/mL (≈ 0.0603 µM); against Staphylococcus aureus [3] it was 0.05 µg/mL (≈ 0.0603 µM); against Streptococcus pyogenes [4] it was 4 µg/mL (≈ 4.83 µM); with Streptococcus pneumoniae [5] it was 0.015 µg/mL (≈ 0.0181 µM). For the same compound, the MIC in the assay on Streptococcus pyogenes [6] amounted to 0.03 µg/mL (≈ 0.0362 µM); in the assay on Streptococcus pneumoniae [7], 0.5 µg/mL (≈ 0.603 µM); in the assay on Streptococcus pneumoniae [8] it was 4 µg/mL (≈ 4.83 µM); in the assay with Streptococcus pyogenes [9], 0.25 µg/mL (≈ 0.302 µM).

As to `CC[C@H]1OC(=O)[C@H](C)C(=O)[C@H](C)[C@@H](O[C@@H]2O[C@H](C)C[C@H](N(C)C)[C@H]2O)[C@@](C)(OCC#CCc2ccccc2)C[C@@H](C)C(=O)[C@H](C)[C@H]2NC(=O)O[C@@]21C`, the MIC in the assay on Haemophilus influenzae was 2 µg/mL (≈ 2.75 µM); with Staphylococcus aureus [1] it was above 100 µg/mL; in the assay with Staphylococcus aureus [2], 0.2 µg/mL (≈ 0.275 µM); against Staphylococcus aureus [3] it was 0.2 µg/mL (≈ 0.275 µM); against Streptococcus pyogenes [4], 128 µg/mL (≈ 176 µM); against Streptococcus pneumoniae [5] it was 0.03 µg/mL (≈ 0.0413 µM). For the same compound, the MIC against Streptococcus pyogenes [6] was 0.06 µg/mL (≈ 0.0825 µM); with Streptococcus pneumoniae [7], 0.25 µg/mL (≈ 0.344 µM); in the assay on Streptococcus pneumoniae [8], 16 µg/mL (≈ 22 µM); with Streptococcus pyogenes [9], 0.25 µg/mL (≈ 0.344 µM).

Regarding `CC[C@H]1OC(=O)[C@H](C)C(=O)[C@H](C)[C@@H](O[C@@H]2O[C@H](C)C[C@H](N(C)C)[C@H]2O)[C@@](C)(OCC#CCc2ccc(-c3cccnc3)cc2)C[C@@H](C)C(=O)[C@H](C)[C@H]2NC(=O)O[C@@]21C`, the MIC in the assay on Haemophilus influenzae was 4 µg/mL (≈ 4.98 µM); in the assay with Staphylococcus aureus [1], above 100 µg/mL; against Staphylococcus aureus [2], 0.02 µg/mL (≈ 0.0249 µM); against Staphylococcus aureus [3], 0.02 µg/mL (≈ 0.0249 µM); in the assay with Streptococcus pyogenes [4] it was 8 µg/mL (≈ 9.95 µM); against Streptococcus pneumoniae [5], below 0.004 µg/mL. The MIC against Streptococcus pyogenes [6] is below 0.004 µg/mL; with Streptococcus pneumoniae [7], 0.125 µg/mL (≈ 0.155 µM); with Streptococcus pneumoniae [8], 0.125 µg/mL (≈ 0.155 µM); with Streptococcus pyogenes [9] it was 0.125 µg/mL (≈ 0.155 µM).

For the compound `CC[C@H]1OC(=O)[C@H](C)C(=O)[C@H](C)[C@@H](O[C@@H]2O[C@H](C)C[C@H](N(C)C)[C@H]2O)[C@@](C)(OCC#CCc2ccc(-c3cnccn3)cc2)C[C@@H](C)C(=O)[C@H](C)[C@H]2NC(=O)O[C@@]21C`, the MIC against Haemophilus influenzae is 4 µg/mL (≈ 4.97 µM); in the assay on Staphylococcus aureus [1], above 100 µg/mL; with Staphylococcus aureus [2], 0.02 µg/mL (≈ 0.0248 µM); in the assay on Staphylococcus aureus [3], 0.02 µg/mL (≈ 0.0248 µM); in the assay with Streptococcus pyogenes [4], 4 µg/mL (≈ 4.97 µM); against Streptococcus pneumoniae [5] it was below 0.004 µg/mL. Besides, the MIC was below 0.004 µg/mL with Streptococcus pyogenes [6], 0.03 µg/mL (≈ 0.0373 µM) with Streptococcus pneumoniae [8] and 0.015 µg/mL (≈ 0.0186 µM) in the assay with Streptococcus pyogenes [9].

For the compound `CC[C@H]1OC(=O)[C@H](C)C(=O)[C@H](C)[C@@H](O[C@@H]2O[C@H](C)C[C@H](N(C)C)[C@H]2O)[C@@](C)(OCC#CCc2ccc(-c3csnn3)cc2)C[C@@H](C)C(=O)[C@H](C)[C@H]2NC(=O)O[C@@]21C`, the MIC is 2 µg/mL (≈ 2.47 µM) with Haemophilus influenzae; above 100 µg/mL in the assay with Staphylococcus aureus [1]; 0.1 µg/mL (≈ 0.123 µM) against Staphylococcus aureus [2]; 0.05 µg/mL (≈ 0.0617 µM) against Staphylococcus aureus [3]; 4 µg/mL (≈ 4.93 µM) in the assay on Streptococcus pyogenes [4]; below 0.004 µg/mL against Streptococcus pneumoniae [5]. The MIC turned out to be 0.03 µg/mL (≈ 0.037 µM) against Streptococcus pyogenes [6], 0.25 µg/mL (≈ 0.308 µM) with Streptococcus pneumoniae [7], 8 µg/mL (≈ 9.86 µM) in the assay on Streptococcus pneumoniae [8] and 0.125 µg/mL (≈ 0.154 µM) against Streptococcus pyogenes [9].

Regarding `CC[C@H]1OC(=O)[C@H](C)[C@@H](O[C@H]2C[C@@](C)(OC)[C@@H](O)[C@H](C)O2)[C@H](C)[C@@H](O[C@@H]2O[C@H](C)C[C@H](N(C)C)[C@H]2O)[C@](C)(O)C[C@@H](C)C(=O)[C@H](C)[C@@H](O)[C@]1(C)O` [ERYTHROMYCIN], the MIC with Haemophilus influenzae is 4 µg/mL (≈ 5.45 µM); with Staphylococcus aureus [1], above 128 µg/mL; against Staphylococcus aureus [2] it was above 128 µg/mL; against Staphylococcus aureus [3] it was 0.5 µg/mL (≈ 0.681 µM); with Streptococcus pyogenes [4] it was above 128 µg/mL; with Streptococcus pneumoniae [5] it was 0.015 µg/mL (≈ 0.0204 µM). Moreover, the MIC in the assay with Streptococcus pyogenes [6] was 0.015 µg/mL (≈ 0.0204 µM); against Streptococcus pneumoniae [7], 4 µg/mL (≈ 5.45 µM); in the assay with Streptococcus pneumoniae [8], above 128 µg/mL; with Streptococcus pyogenes [9] it was 8 µg/mL (≈ 10.9 µM).
